In ChEMBL document CHEMBL1154067, “Antiviral and cytotoxic activities of aminoarylazo compounds and aryltriazene derivatives” (Bioorg Med Chem, 2009):
Active and inactive are the calls of the source.

Test system: Respiratory syncytial virus
Assay: Antiviral activity against Respiratory syncytial virus A2 infected in Vero-76 cells after 5 days by plaque reduction assay
Format: functional, organism-based
Conditions: human respiratory syncytial virus, A2, Vero 76, 120 h
In the case of `Fc1ccc(F)c(/N=N/c2ccc(NC[C@@H]3CCCN4CCCC[C@H]34)c3c2CCCC3)c1`, the EC50 is reported as > 80 µM.
In the case of `O=[N+]([O-])c1cccc(/N=N/Nc2ccccc2)c1`, the EC50 is reported as > 33 µM.
Compound `Fc1ccc(F)c(/N=N/Nc2cccc(C(F)(F)F)c2)c1` has an EC50 of 10 µM.
`CN(/N=N/c1ccccc1)c1ccccc1` showed an EC50 of 20 µM.
In the case of `O=[N+]([O-])c1cccc(/N=N/Nc2cccc([N+](=O)[O-])c2)c1`, the EC50 is reported as > 100 µM.

Test system: Bovine viral diarrhea virus 1
Assay: Antiviral activity against Bovine viral diarrhea virus infected in MDBK cells assessed as inhibition of virus-induced cytopathicity after 3 to 4 days by MTT assay
Format: functional, organism-based
Conditions: Bovine viral diarrhea virus isolates and strains
In the case of `Fc1ccc(F)c(/N=N/c2ccc(NC[C@@H]3CCCN4CCCC[C@H]34)c3c2CCCC3)c1`, the EC50 is reported as > 64 µM.
With `O=[N+]([O-])c1cccc(/N=N/Nc2ccccc2)c1` the EC50 was 19 µM.
With `Fc1ccc(F)c(/N=N/Nc2cccc(C(F)(F)F)c2)c1` the EC50 was > 100 µM.
In the case of `CN(/N=N/c1ccccc1)c1ccccc1`, the EC50 is reported as > 100 µM.
In the case of `O=[N+]([O-])c1cccc(/N=N/Nc2cccc([N+](=O)[O-])c2)c1`, the EC50 is reported as > 100 µM.

Test system: Poliovirus 1
Assay: Antiviral activity against Human poliovirus 1 strain Sabin after 2 days by plaque reduction assay
Format: functional
Conditions: not given
For `Fc1ccc(F)c(/N=N/c2ccc(NC[C@@H]3CCCN4CCCC[C@H]34)c3c2CCCC3)c1`, the Activity was “inactive”.

Same assay, conditions: Enterovirus C, 48 h
With `O=[N+]([O-])c1cccc(/N=N/Nc2ccccc2)c1` the EC50 was > 33 µM.
For `Fc1ccc(F)c(/N=N/Nc2cccc(C(F)(F)F)c2)c1`, the EC50 was > 80 µM.
For `CN(/N=N/c1ccccc1)c1ccccc1`, the EC50 was > 50 µM.
With `O=[N+]([O-])c1cccc(/N=N/Nc2cccc([N+](=O)[O-])c2)c1` the EC50 was > 100 µM.

Test system: Vero
Assay: Cytotoxicity against african green monkey Vero 76 cells by crystal violet staining
Format: cell-based
Conditions: chlorocebus sabaeus, vero
Outline: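 Mock-infected Vero 76 seeded at 4 × 10^5 cells/mL, run in parallel with plaque assays, with or without serial compound dilutions. Cell number of monolayers determined by crystal violet staining. CC50 = concentration reducing viable cell number 50%.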
With `Fc1ccc(F)c(/N=N/c2ccc(NC[C@@H]3CCCN4CCCC[C@H]34)c3c2CCCC3)c1` the CC50 was 80 µM.
For `O=[N+]([O-])c1cccc(/N=N/Nc2ccccc2)c1`, the CC50 was 33 µM.
With `Fc1ccc(F)c(/N=N/Nc2cccc(C(F)(F)F)c2)c1` the CC50 was 80 µM.
`CN(/N=N/c1ccccc1)c1ccccc1` showed a CC50 of 50 µM.
For `O=[N+]([O-])c1cccc(/N=N/Nc2cccc([N+](=O)[O-])c2)c1`, the CC50 was > 100 µM.

Test system: Coxsackievirus B2
Assay: Antiviral activity against Coxsackie virus type B2 virus infected in african green monkey Vero-76 cells after 3 days by plaque reduction assay
Format: functional, organism-based
Conditions: Enterovirus B, Vero 76, 72 h
Outline: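 Vero 76 cells seeded at 2 × 10^5 cells/well, grown overnight to confluence at 37 °C in 5% CO2, then infected at 50–100 PFU/well. Unadsorbed virus removed. Overlay of DMEM with 1% inactivated FCS and 0.75% methylcellulose, with or without serial compound dilutions. After 3 days at 37 °C, fixed and stained with crystal violet in PBS/50% ethanol; plaques counted. EC50 is the concentration reducing plaque number by 50%.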
In the case of `Fc1ccc(F)c(/N=N/c2ccc(NC[C@@H]3CCCN4CCCC[C@H]34)c3c2CCCC3)c1`, the EC50 is reported as > 80 µM.
With `O=[N+]([O-])c1cccc(/N=N/Nc2ccccc2)c1` the EC50 was > 33 µM.
For `Fc1ccc(F)c(/N=N/Nc2cccc(C(F)(F)F)c2)c1`, the EC50 was > 80 µM.
With `CN(/N=N/c1ccccc1)c1ccccc1` the EC50 was > 50 µM.
With `O=[N+]([O-])c1cccc(/N=N/Nc2cccc([N+](=O)[O-])c2)c1` the EC50 was > 100 µM.

Test system: Mammalian orthoreovirus 1
Assay: Antiviral activity against Reovirus-1 infected in BHK-21 cells assessed as inhibition of virus-induced cytopathicity after 3 to 4 days by MTT assay
Format: functional, organism-based
Conditions: Mammalian orthoreovirus 1, BHK-21
Outline: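 BHK-21 cells seeded at 5 × 10^4 cells/well, grown overnight to confluent monolayers at 37 °C in 5% CO2, then infected at m.o.i. 0.01 in serum-free medium. One hour later, MEM Earle's with 1% final inactivated FCS added, with or without serial compound dilutions. Viability read by MTT after 3–4 days at 37 °C. EC50 is the concentration giving 50% protection from cytopathogenicity.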
For `Fc1ccc(F)c(/N=N/c2ccc(NC[C@@H]3CCCN4CCCC[C@H]34)c3c2CCCC3)c1`, the EC50 was > 38 µM.
In the case of `O=[N+]([O-])c1cccc(/N=N/Nc2ccccc2)c1`, the EC50 is reported as > 38 µM.
In the case of `Fc1ccc(F)c(/N=N/Nc2cccc(C(F)(F)F)c2)c1`, the EC50 is reported as > 100 µM.
For `CN(/N=N/c1ccccc1)c1ccccc1`, the EC50 was > 100 µM.
With `O=[N+]([O-])c1cccc(/N=N/Nc2cccc([N+](=O)[O-])c2)c1` the EC50 was > 100 µM.

Test system: Vaccinia virus
Assay: Antiviral activity against Vaccinia virus after 3 days by plaque reduction assay
Format: functional, organism-based
Conditions: Orthopoxvirus vaccinia
With `Fc1ccc(F)c(/N=N/c2ccc(NC[C@@H]3CCCN4CCCC[C@H]34)c3c2CCCC3)c1` the Activity was “inactive”.
In the case of `O=[N+]([O-])c1cccc(/N=N/Nc2ccccc2)c1`, the Activity is reported as “inactive”.
With `Fc1ccc(F)c(/N=N/Nc2cccc(C(F)(F)F)c2)c1` the Activity was “inactive”.
With `CN(/N=N/c1ccccc1)c1ccccc1` the Activity was “inactive”.
With `O=[N+]([O-])c1cccc(/N=N/Nc2cccc([N+](=O)[O-])c2)c1` the Activity was “inactive”.

Test system: MT4
Assay: Cytotoxicity against human MT4 cells after 96 hrs by MTT assay
Format: cell-based
Conditions: mt4, 96 h
Outline: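 Exponentially growing mock-infected MT-4 seeded at 1 × 10^5 cells/mL in RPMI-1640 with 10% FCS, penicillin and streptomycin. Incubated with or without serial compound dilutions at 37 °C, 5% CO2. Viability by MTT after 96 h. CC50 = concentration reducing viability 50%.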
`Fc1ccc(F)c(/N=N/c2ccc(NC[C@@H]3CCCN4CCCC[C@H]34)c3c2CCCC3)c1` gave a CC50 of 40 µM.
With `O=[N+]([O-])c1cccc(/N=N/Nc2ccccc2)c1` the CC50 was 40 µM.
For `Fc1ccc(F)c(/N=N/Nc2cccc(C(F)(F)F)c2)c1`, the CC50 was > 100 µM.
`CN(/N=N/c1ccccc1)c1ccccc1` showed a CC50 of 55 µM.
For `O=[N+]([O-])c1cccc(/N=N/Nc2cccc([N+](=O)[O-])c2)c1`, the CC50 was > 100 µM.

Test system: Yellow fever virus
Assay: Antiviral activity against Yellow fever virus infected in BHK-21 cells assessed as inhibition of virus-induced cytopathicity after 3 to 4 days by MTT assay
Format: functional, organism-based
Conditions: not given
In the case of `Fc1ccc(F)c(/N=N/c2ccc(NC[C@@H]3CCCN4CCCC[C@H]34)c3c2CCCC3)c1`, the EC50 is reported as > 38 µM.
In the case of `O=[N+]([O-])c1cccc(/N=N/Nc2ccccc2)c1`, the EC50 is reported as > 38 µM.
In the case of `Fc1ccc(F)c(/N=N/Nc2cccc(C(F)(F)F)c2)c1`, the EC50 is reported as 80 µM.
In the case of `CN(/N=N/c1ccccc1)c1ccccc1`, the EC50 is reported as > 100 µM.
With `O=[N+]([O-])c1cccc(/N=N/Nc2cccc([N+](=O)[O-])c2)c1` the EC50 was > 100 µM.

Test system: not listed separately
Assay: Cytotoxicity against hamster BHK21 cells assessed as reduction in cell viability after 48 to 96 hrs by MTT assay
Format: cell-based, Mesocricetus auratus, BHK-21
Conditions: bhk-21
Outline: (§1)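 Mock-infected cells in maintenance medium, MDBK at 6 × 10^5 and BHK at 1 × 10^6 cells/mL initial density, with or without serial compound dilutions. Run in parallel with antiviral assays. Viability by MTT after 48–96 h at 37 °C, 5% CO2. CC50 = concentration reducing viability 50%.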
For `Fc1ccc(F)c(/N=N/c2ccc(NC[C@@H]3CCCN4CCCC[C@H]34)c3c2CCCC3)c1`, the CC50 was 38 µM.
`O=[N+]([O-])c1cccc(/N=N/Nc2ccccc2)c1` gave a CC50 of 38 µM.
For `Fc1ccc(F)c(/N=N/Nc2cccc(C(F)(F)F)c2)c1`, the CC50 was > 100 µM.
In the case of `CN(/N=N/c1ccccc1)c1ccccc1`, the CC50 is reported as > 100 µM.
In the case of `O=[N+]([O-])c1cccc(/N=N/Nc2cccc([N+](=O)[O-])c2)c1`, the CC50 is reported as > 100 µM.

Test system: not listed separately
Assay: Cytotoxicity against MDBK cells after 48 to 96 hrs by MTT assay
Format: cell-based, Bos taurus
Conditions: cattle, mdbk
Outline: as §1
`Fc1ccc(F)c(/N=N/c2ccc(NC[C@@H]3CCCN4CCCC[C@H]34)c3c2CCCC3)c1` gave a CC50 of 64 µM.
With `O=[N+]([O-])c1cccc(/N=N/Nc2ccccc2)c1` the CC50 was 94 µM.
For `Fc1ccc(F)c(/N=N/Nc2cccc(C(F)(F)F)c2)c1`, the CC50 was > 100 µM.
For `CN(/N=N/c1ccccc1)c1ccccc1`, the CC50 was > 100 µM.
With `O=[N+]([O-])c1cccc(/N=N/Nc2cccc([N+](=O)[O-])c2)c1` the CC50 was > 100 µM.

Test system: Vesicular stomatitis virus
Assay: Antiviral activity against Vesicular stomatitis virus after 2 days by plaque reduction assay
Format: functional, organism-based
Conditions: not given
With `Fc1ccc(F)c(/N=N/c2ccc(NC[C@@H]3CCCN4CCCC[C@H]34)c3c2CCCC3)c1` the Activity was “inactive”.
With `O=[N+]([O-])c1cccc(/N=N/Nc2ccccc2)c1` the Activity was “inactive”.
For `Fc1ccc(F)c(/N=N/Nc2cccc(C(F)(F)F)c2)c1`, the Activity was “inactive”.
In the case of `CN(/N=N/c1ccccc1)c1ccccc1`, the Activity is reported as “inactive”.
With `O=[N+]([O-])c1cccc(/N=N/Nc2cccc([N+](=O)[O-])c2)c1` the Activity was “inactive”.

Test system: Human immunodeficiency virus 1
Assay: Antiviral activity against HIV1 infected in human MT4 cells assessed as inhibition of virus-induced cytopathicity after 4 days by MTT assay
Format: functional, organism-based
Conditions: not given
For `Fc1ccc(F)c(/N=N/c2ccc(NC[C@@H]3CCCN4CCCC[C@H]34)c3c2CCCC3)c1`, the inhibition was “inactive”.
With `O=[N+]([O-])c1cccc(/N=N/Nc2ccccc2)c1` the inhibition was “inactive”.
For `Fc1ccc(F)c(/N=N/Nc2cccc(C(F)(F)F)c2)c1`, the inhibition was “inactive”.
For `CN(/N=N/c1ccccc1)c1ccccc1`, the inhibition was “inactive”.
With `O=[N+]([O-])c1cccc(/N=N/Nc2cccc([N+](=O)[O-])c2)c1` the inhibition was “inactive”.

Test system: Human alphaherpesvirus 1
Assay: Antiviral activity against HSV1 infected in Vero-76 cells after 3 days by plaque reduction assay
Format: functional, organism-based
Conditions: Human alphaherpesvirus 1, Vero 76, 72 h
With `Fc1ccc(F)c(/N=N/c2ccc(NC[C@@H]3CCCN4CCCC[C@H]34)c3c2CCCC3)c1` the EC50 was > 80 µM.
With `O=[N+]([O-])c1cccc(/N=N/Nc2ccccc2)c1` the EC50 was > 33 µM.
In the case of `Fc1ccc(F)c(/N=N/Nc2cccc(C(F)(F)F)c2)c1`, the EC50 is reported as > 80 µM.
For `CN(/N=N/c1ccccc1)c1ccccc1`, the EC50 was > 50 µM.
In the case of `O=[N+]([O-])c1cccc(/N=N/Nc2cccc([N+](=O)[O-])c2)c1`, the EC50 is reported as > 100 µM.
